# Experimental data reported in ChEMBL document CHEMBL1149768, “Novel Pd(II) complexes of 1-N-substituted 3-phenyl-2-pyrazoline derivatives and evaluation of antiamoebic activity” (Eur J Med Chem, 2008).
# pIC50: −log10 of the molar value.
# Test system: Entamoeba histolytica
# Assay: Antiamoebic activity against Entamoeba histolytica HM1 IMSS after 72 hrs by serial dilution method
# Format: functional, organism-based
# In short: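 Compounds were dissolved in DMSO and diluted in medium to 1 mg/mL, then to 0.1 mg/mL, with two-fold serial dilutions in microplate wells. Metronidazole was the standard. Each well got 1.7 × 10⁴ trophozoites, was gassed with N₂ and held at 37 °C for 72 h. Plates were methanol-fixed, eosin-stained and solubilised in 0.1 N NaOH, and OD was read at 490 nm. IC50 came from linear regression of % inhibition versus log dose.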
row,pIC50,SMILES
1,4.99,CC1CN(C(N)=S)N=C1c1ccccc1 (stereo not given)
2,5.34,Cc1ccccc1NC(=S)N1CC(C)C(c2ccccc2)=N1 (stereo not given)
3,5.34,CC1CN(C(=S)NCc2ccccc2Cl)N=C1c1ccccc1 (stereo not given)
4,5.06,CC1CN(C(=S)N2CCN(c3ccccc3)CC2)N=C1c1ccccc1 (stereo not given)
5,5.04,CC(C)CNC(=S)N1CC(C)C(c2ccccc2)=N1 (stereo not given)
6,5.06,CC1CN(C(=S)NC2CCCC2)N=C1c1ccccc1 (stereo not given)
7,4.82,CC(C)NC(=S)N1CC(C)C(c2ccccc2)=N1 (stereo not given)
8,5.36,CCCCNC(=S)N1CC(C)C(c2ccccc2)=N1 (stereo not given)
9,5.18,CC1CN(C(=S)NC2CCCCC2)N=C1c1ccccc1 (stereo not given)
10,5.63,CC1CN(C(=S)NC2CCCCCCC2)N=C1c1ccccc1 (stereo not given)
